Sampled rows, rich in hits. Any-hit rate of the full collection: about 1.8%.
MBD2 DNA inh: inhibitors of MBD2 binding to methylated DNA, primary screen, biochemical, TR-FRET, DNA-binding domain, human | AID 686964, 2013 | Methyl-CpG-binding domain protein 2 (Homo sapiens), Q9UBB5 | 370,000 tested, 0.31% active | MBD2 binding to methylated oligonucleotide | inhibition, % at 4.4 µM; in the data active means inhibition above about 13%
TDP2 inh: human TDP2 enzyme inhibitors, primary screen, biochemical, epi absorbance, recombinant enzyme; 370,000 tested, 0.34% active; inhibition, % at 12.8 µM; AID 720702, 2013; T5PNP hydrolysis, p-nitrophenol absorbance 415 nm; Tyrosyl-DNA phosphodiesterase 2 (Homo sapiens), O95551;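 active means inhibition above the mean of all tested compounds plus 3 SD, set per campaign, cut at about 25% in these data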;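 further: 0% = DMSO with enzyme and 100% = buffer with substrate but no TDP2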
Target sequence (O95551 whole entry, looked up): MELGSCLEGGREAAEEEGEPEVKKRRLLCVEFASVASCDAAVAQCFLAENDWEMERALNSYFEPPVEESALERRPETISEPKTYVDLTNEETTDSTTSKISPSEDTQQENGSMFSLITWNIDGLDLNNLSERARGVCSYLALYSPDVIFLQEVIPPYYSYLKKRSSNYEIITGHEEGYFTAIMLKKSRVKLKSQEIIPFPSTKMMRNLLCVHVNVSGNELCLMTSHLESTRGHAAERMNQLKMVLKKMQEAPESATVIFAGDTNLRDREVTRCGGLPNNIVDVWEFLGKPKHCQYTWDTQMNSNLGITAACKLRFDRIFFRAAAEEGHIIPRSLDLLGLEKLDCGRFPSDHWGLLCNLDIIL
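System: recombinant human TDP2 / Amount: 120 nM TDP2 per well / Also added: 5 mM T5PNP chromogenic substrate / Doses: 12.8 µM single point, 1% DMSO / Incubation: 2 h at 37 °C / Detection: p-Nitrophenol epi absorbance / Evaluation: % inhibition relative to enzyme-containing and enzyme-free wells / Repeats: singlicate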
LEDGF integ inh: blockers of LEDGF/p75-dependent integrase strand transfer – biochemical, TR-FRET, high throughput, primary screen; HIV-1 integrase (with human LEDGF/p75); TR-FRET IN-LEDGF/p75 DNA integration, Eu/Cy5; inhibition, % at 3.7 µM; 370,000 tested, 0.64% active; AID 743269, 2014;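 active means inhibition above the screen-wide mean plus 3 SD, cut at about 13% in these data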;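 further: signal is the Cy5 over europium emission ratio at 671 and 618 nm; 0% = plate median of compound wells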
UHRF1 MBD2 ctr: UHRF1 methylated DNA binding inhibitors, primary screen, counter-screen for MBD2 inhibitor project, biochemical, TR-FRET, human UHRF1, single concentration; UHRF1 binding to methylated oligo; inhibition, % at 4.4 µM; 370,000 tested, 0.75% active; in the data active means inhibition above about 21%;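 further: UHRF1 SRA domain binding a hemimethylated CpG hairpin DNA probe; 0% = median of test compound wells and 100% = reference inhibitor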
core dimer inh: inhibitors of HCV core protein dimerization, primary screen, biochemical, TR-FRET, high-throughput. TR-FRET GST/Flag-core106 dimerization, 1536-well. inhibition, % at 5 µM. 300,000 tested, 0.33% active;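 active means inhibition above the mean of all tested compounds plus 3 SD, set per screening campaign, cut at about 45% in these data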
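System: GST-tagged and Flag-tagged HCV core protein residues 1-106 / Input: core106 proteins, GST 13.5 nM and Flag 17 nM / Buffer or medium: KF-containing HEPES buffer, pH 7.45, DTT, CHAPS, BSA / Probe or stimulus: Eu-anti-GST and XL665-anti-Flag labelled anti-tag antibodies / Schedule: 4 h, 22.5 °C incubation / Technique: TR-FRET 671 and 617 nm emission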
TDP2 confirm: human TDP2 enzyme inhibitors, retest, confirmation, biochemical, epi absorbance, recombinant enzyme; shares compounds with TDP2 inh; absorbance read-out; inhibition, % at 12.8 µM; 1,100 tested, 22% active; AID 743263, 2014; in the data active means inhibition above about 25%;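 further: 0% = vehicle with enzyme and 100% = no enzyme buffer only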
Numbers without * were called inactive; / = no result shown.

SMILES | MBD2 DNA inh | TDP2 inh | LEDGF integ inh | UHRF1 MBD2 ctr | core dimer inh | TDP2 confirm
COc1cc(/C=N/NC(=O)Cc2nnc(NC(=O)c3ccccc3)s2)ccc1O | 2 | 29* | 3 | -2 | -8 | 3
Cc1nonc1NC(=O)CSc1nc(CCC2CCCC2)nc2ccccc12 | -5 | 25* | 0 | 1 | 13 | 0
CCOC(=O)N1CCN(C(=O)C[C@H]2C[C@@]3(C(=O)OC)C(=C[C@H](C(C)C)O[C@@H]3C3CC3)N(Cc3ccc(Cl)cc3Cl)C2=O)CC1 | -6 | -6 | 9 | 1 | / | /
Clc1cccc(CSc2nnc(-c3cccnc3)n2Cc2ccco2)c1 | / | / | / | / | 4 | /
Brc1ccccc1OCCN1CCOCC1 | -4 | 26* | 3 | -2 | -2 | 3
CC(C)C(=O)Nc1nnc(SCC(=O)NC2CCCC2)s1 | 4 | 33* | 0 | 93* | 0 | -3
CCOC(=O)C1CCCN(C2=C(NS(=O)(=O)c3ccc(Br)cc3)C(=O)c3ccccc3C2=O)C1 (configuration not stated) | -1 | 43* | 22* | -2 | 5 | 13
COc1ccc(CC2=CC(=O)c3ccccc3C2=O)cc1 | -5 | 53* | 1 | -5 | -9 | 17
O=C(N=Nc1c(O)[nH]c2ccc([N+](=O)[O-])cc12)c1ccccc1[N+](=O)[O-] | 3 | 35* | -2 | -4 | 1 | 23
O=C(Nc1ccc2nc3n(c(=O)c2c1)CCCCC3)c1c(F)ccc([N+](=O)[O-])c1F | 3 | 25* | 17* | -2 | 13 | 38*
CC1CCN(S(=O)(=O)c2ccc3c(c2)C(=NO)c2cc(S(=O)(=O)N4CCC(C)CC4)ccc2-3)CC1 | 2 | 9 | 0 | 0 | 16 | /
Cc1[nH]c2ccccc2c1C(=O)CN1C(=O)C(=O)N(C2CCCC2)C1=O | -4 | 26* | 1 | 1 | 3 | 4
O=C(NCc1ccccc1Cl)C1CCCN(c2nc3ccccc3o2)C1 (configuration not stated) | -1 | -4 | 0 | 2 | / | /
CCOc1ccc(NC2=CC(=O)C(=O)c3ccccc32)cc1 | -26 | 32* | 23* | -8 | / | 40*
C/C(=N\NC(=O)CSCc1ccc([N+](=O)[O-])cc1)c1ccccc1O | 1 | 7 | -2 | 3 | -8 | /
O=C1c2c(O)cc(O)cc2O[C@H](c2ccc(O)c(O)c2)[C@@H]1O | / | / | / | / | -13 | /
Cc1[nH]n(-c2ccccc2)c(=O)c1/C=N/N1C(=O)c2cccc3cccc(c23)C1=O | -20 | 31* | 1 | -21 | -3 | 7
CCCCCCCCN1C(=O)[C@@H](CC(=O)NCc2ccc(OC)c(OC)c2)C[C@@]2(C(=O)OC)C1=C[C@H](C(C)C)O[C@@H]2C1CC1 | -6 | -10 | 4 | -2 | / | /
COc1ccc(/C=N/Nc2ncnc3c2[nH]c2ccccc23)c(OC)c1OC | -2 | -4 | -2 | -2 | 4 | /
Cc1sc2ncnc(N(C)CCc3ccccn3)c2c1C | 2 | 26* | 3 | 1 | -4 | 10
CN(CCCOC(=O)c1cc2ccccc2o1)C1CN(Cc2cn(Cc3ccc([N+](=O)[O-])cc3)nn2)S(=O)(=O)C1 (configuration not stated) | -3 | -1 | 6 | 3 | / | /
CCN(CC)CCCN1C(=O)C2C(C(=O)Nc3ccc(C(C)C)cc3)C3C=CC2(O3)C1C(=O)NC1CCCCC1 (configuration not stated) | -4 | 27* | 1 | -1 | 7 | -2
COc1ccc(CCN2CC(C(=O)NCCc3ccccc3)CC2=O)cc1OC (configuration not stated) | -2 | -3 | 0 | -2 | -4 | /
FC(F)(F)c1cc(CNC2CCC23CCC(c2ccccc2)CC3)ccc1Cl (configuration not stated) | -1 | 1 | 1 | -3 | / | /
NC(CO)c1csc(Nc2ccc(C(F)(F)F)cn2)n1 (configuration not stated) | 3 | -5 | 0 | -3 | / | /
SMILES | MBD2 DNA inh | TDP2 inh | LEDGF integ inh | UHRF1 MBD2 ctr | core dimer inh | TDP2 confirm
CCN(CC)S(=O)(=O)c1ccc(N2CCN(S(=O)(=O)c3ccccc3)CC2)nc1 | 2 | 25* | 3 | -1 | / | 2
Cc1ccc(CNC(=O)OC(C)(C)C)c(/C=C/S(=O)(=O)NCCc2ccccc2)c1 | 6 | -10 | 4 | 2 | / | /
CCc1ccc(CN(C)Cc2nc(-c3cccc(Cl)c3)no2)nc1 | 1 | 28* | 5 | 0 | -4 | 4
Cc1nnc(N2C(=O)C(=O)/C(=C(/O)c3ccc4c(c3)CC(C)O4)C2c2ccccc2F)s1 (configuration not stated) | 2 | 37* | -3 | 2 | -6 | -5
O=C(CN1C(=O)/C(=C/c2cccc(Br)c2)SC1=S)Nc1cccnc1 | 2 | 13 | 0 | -3 | 12 | /
CC1=C(C)CC(C(=O)Nc2nc(-c3ccc(F)cc3)c(C)s2)C(C(=O)O)C1 (configuration not stated) | 2 | 8 | 1 | 8 | 9 | /
O=C(O)CN1C(=O)/C(=C\c2cc(Br)ccc2OCc2ccc(Cl)cc2)SC1=S | 1 | 26* | 0 | -4 | / | 17
CC1OC(OC2C(Oc3c(-c4ccc(O)cc4)oc4cc(O)cc(O)c4c3=O)OC(COC3O[C@@H](C)[C@H](O)[C@@H](O)C3O)C(O)C2O)C(O)C(O)C1O (some centres not stated) | -5 | 0 | -1 | 3 | 2 | /
Cc1nc(COC(=O)c2cc(O)c3ccccc3c2O)cs1 | -5 | 26* | -1 | -5 | / | 6
CC1=NN(c2ccc(S(=O)(=O)O)cc2C)C(=O)C1 | -6 | 34* | 1 | -5 | -4 | 38*
COc1ccc(C)cc1NC(=S)NN1CCN(C)CC1 | 4 | 29* | -4 | 1 | -5 | 1
Cc1ccc(S(=O)(=O)N/N=C/c2ccccc2F)cc1[N+](=O)[O-] | -1 | 29* | -6 | 0 | 0 | 8
O=C(/C=C(\Nc1cc(Cl)c(Cl)c(Cl)c1)c1ccccc1)c1ccccc1 | 0 | -14 | 3 | 2 | / | /
CCOC(=O)N1CCN(C(=O)C[C@H]2C(=O)N(CCCOC)C3=CCCC[C@@]32C(=O)OCC)CC1 | -2 | -4 | -5 | -3 | / | /
COc1cccc(-n2nnnc2SCC(=O)Nc2nc3c(s2)CCCC3)c1 | 1 | 5 | 0 | 1 | 15 | /
CC(=O)N[C@@H]1C[C@@H]2O[C@H](CO)CC[C@@H]2O[C@@H]1CCc1ccc(C#CC2(O)CCCC2)cc1 | -1 | 4 | -2 | 2 | / | /
CCC(=O)NC(c1cccs1)c1cc([N+](=O)[O-])c2cccnc2c1OC (configuration not stated) | -14 | 70* | 7 | -1 | / | 18
CCOc1ccc(-n2c(SCC(=O)Nc3ccc(S(=O)(=O)Nc4nccs4)cc3)nnc2-c2ccco2)cc1 | -1 | -5 | -1 | 2 | / | /
